# In ChEMBL document CHEMBL1140925, “Nuclear factor-kappaB mediated inhibition of cytokine production by imidazoline scaffolds” (J Med Chem, 2009):
# Legend:
# HeLa [1] = experiment: Cell cycle arrest in TNF-alpha-stimulated human HeLa cells transfected with NFkappaB-Luc assessed as accumulation at diploid G1 phase at 1 uM after 8 hrs by propidium iodide-based flow cytometry; format: functional
# [2] = Cytotoxicity against human whole blood IL-1-beta-stimulated lymphocytes assessed as survival cell count in millions at 10 uM by trypan blue staining based hemocytometer
# HeLa [3] = experiment: Effect on cell cycle arrest in TNF-alpha-stimulated human HeLa cells assessed as cell aggregate level at 0.5 uM after 8 hrs by propidium iodide-based flow cytometry; format: functional
# HeLa [4] = experiment: Effect on cell cycle arrest in TNF-alpha-stimulated human HeLa cells assessed as cell debris level at 0.1 uM after 8 hrs by propidium iodide-based flow cytometry; format: functional
# HeLa [5] = experiment: Effect on cell cycle arrest in TNF-alpha-stimulated human HeLa cells assessed as cell aggregate level at 5 uM after 8 hrs by propidium iodide-based flow cytometry; format: functional
# HeLa [6] = experiment: Cell cycle arrest in TNF-alpha-stimulated human HeLa cells transfected with NFkappaB-Luc assessed as accumulation at diploid stage at 0.05 uM after 8 hrs by propidium iodide-based flow cytometry; format: functional
# HeLa [7] = experiment: Cell cycle arrest in TNF-alpha-stimulated human HeLa cells transfected with NFkappaB-Luc assessed as accumulation at diploid G2 phase at 0.05 uM after 8 hrs by propidium iodide-based flow cytometry; format: functional
# HeLa [8] = experiment: Effect on cell cycle arrest in TNF-alpha-stimulated human HeLa cells assessed as cell debris level at 20 uM after 8 hrs by propidium iodide-based flow cytometry; format: functional
# HeLa [9] = experiment: Cell cycle arrest in TNF-alpha-stimulated human HeLa cells transfected with NFkappaB-Luc assessed as accumulation at diploid stage at 0.5 uM after 8 hrs by propidium iodide-based flow cytometry; format: functional
# Method in brief: (§1)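 HeLa NF-κB-luc cells (stable, hygromycin-selected) were treated with vehicle (1% DMSO) or compound at 40–0.2 µM final for 8 h at 37 °C, 5% CO2. Adherent cells were trypsinized, resuspended in PBS/50% FBS, fixed overnight in 70% ice-cold ethanol and washed with cold PBS/10% FBS, then analysed for cell cycle by flow cytometry.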
# HeLa [10] = experiment: Cell cycle arrest in TNF-alpha-stimulated human HeLa cells transfected with NFkappaB-Luc assessed as accumulation at diploid G2 phase at 0.5 uM after 8 hrs by propidium iodide-based flow cytometry; format: functional; method in brief: as §1
# [11] = Cytotoxicity against human whole blood IL-1-beta-stimulated lymphocytes assessed as survival cell count in millions at 20 uM by trypan blue staining based hemocytometer
# HeLa [12] = experiment: Cell cycle arrest in TNF-alpha-stimulated human HeLa cells transfected with NFkappaB-Luc assessed as accumulation at S phase at 0.1 uM after 8 hrs by propidium iodide-based flow cytometry; format: functional
# HeLa [13] = experiment: Cell cycle arrest in TNF-alpha-stimulated human HeLa cells transfected with NFkappaB-Luc assessed as accumulation at diploid G2 phase at 1 uM after 8 hrs by propidium iodide-based flow cytometry; format: functional
# HeLa [14] = experiment: Cell cycle arrest in TNF-alpha-stimulated human HeLa cells transfected with NFkappaB-Luc assessed as accumulation at S phase at 20 uM after 8 hrs by propidium iodide-based flow cytometry; format: functional; method in brief: as §1
# HeLa [15] = experiment: Effect on cell cycle arrest in TNF-alpha-stimulated human HeLa cells assessed as cell debris level at 1 uM after 8 hrs by propidium iodide-based flow cytometry; format: functional
# HeLa [16] = experiment: Cell cycle arrest in TNF-alpha-stimulated human HeLa cells transfected with NFkappaB-Luc assessed as accumulation at diploid G1 phase at 0.1 uM after 8 hrs by propidium iodide-based flow cytometry; format: functional
# HeLa [17] = experiment: Cell cycle arrest in human HeLa cells transfected with NFkappaB-Luc assessed as accumulation at G2/G1 phase at 20 uM after 8 hrs by propidium iodide-based flow cytometry; format: functional; method in brief: as §1
# HeLa [18] = experiment: Effect on cell cycle arrest in TNF-alpha-stimulated human HeLa cells assessed as cell aggregate level at 0.05 uM after 8 hrs by propidium iodide-based flow cytometry; format: functional
# HeLa [19] = experiment: Cell cycle arrest in TNF-alpha-stimulated human HeLa cells transfected with NFkappaB-Luc assessed as accumulation at diploid stage at 20 uM after 8 hrs by propidium iodide-based flow cytometry; format: functional; method in brief: as §1
# HeLa [20] = experiment: Cell cycle arrest in TNF-alpha-stimulated human HeLa cells transfected with NFkappaB-Luc assessed as accumulation at diploid stage at 1 uM after 8 hrs by propidium iodide-based flow cytometry; format: functional
# [21] = Cytotoxicity against human whole blood lymphocytes assessed as survival cell count in millions at 20 uM by trypan blue staining based hemocytometer
# HeLa [22] = experiment: Cell cycle arrest in TNF-alpha-stimulated human HeLa cells transfected with NFkappaB-Luc assessed as accumulation at G2/G1 phase at 0.5 uM after 8 hrs by propidium iodide-based flow cytometry; format: functional; method in brief: as §1
# HeLa [23] = experiment: Effect on cell cycle arrest in TNF-alpha-stimulated human HeLa cells assessed as cell aggregate level at 0.1 uM after 8 hrs by propidium iodide-based flow cytometry; format: functional
# HeLa [24] = experiment: Cell cycle arrest in human HeLa cells transfected with NFkappaB-Luc assessed as accumulation at diploid G1 phase at 20 uM after 8 hrs by propidium iodide-based flow cytometry; format: functional; method in brief: as §1
# HeLa [25] = experiment: Effect on cell cycle arrest in TNF-alpha-stimulated human HeLa cells assessed as cell debris level at 5 uM after 8 hrs by propidium iodide-based flow cytometry; format: functional
# HeLa [26] = experiment: Cell cycle arrest in TNF-alpha-stimulated human HeLa cells transfected with NFkappaB-Luc assessed as accumulation at diploid G1 phase at 20 uM after 8 hrs by propidium iodide-based flow cytometry; format: functional; method in brief: as §1
# HeLa [27] = experiment: Effect on cell cycle arrest in human HeLa cells assessed as cell aggregate level at 20 uM after 8 hrs by propidium iodide-based flow cytometry; format: functional
# Method in brief: (§2)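 Cells were exposed to vehicle (1% DMSO) or compound for 8 h at 37 °C, 5% CO₂. They were then trypsinized, resuspended in PBS with 50% FBS, fixed overnight in ice-cold 70% ethanol, and washed twice with ice-cold PBS containing 10% FBS before flow cytometric cell-cycle analysis.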
# HeLa [28] = experiment: Effect on cell cycle arrest in TNF-alpha-stimulated human HeLa cells assessed as cell aggregate level at 1 uM after 8 hrs by propidium iodide-based flow cytometry; format: functional
# HeLa [29] = experiment: Cell cycle arrest in TNF-alpha-stimulated human HeLa cells transfected with NFkappaB-Luc assessed as accumulation at diploid G1 phase at 10 uM after 8 hrs by propidium iodide-based flow cytometry; format: functional; method in brief: as §1
# HeLa [30] = experiment: Effect on cell cycle arrest in human HeLa cells assessed as cell debris level at 20 uM after 8 hrs by propidium iodide-based flow cytometry; format: functional; method in brief: as §2
# HeLa [31] = experiment: Effect on cell cycle arrest in TNF-alpha-stimulated human HeLa cells assessed as cell debris level at 0.05 uM after 8 hrs by propidium iodide-based flow cytometry; format: functional
# HeLa [32] = experiment: Cell cycle arrest in TNF-alpha-stimulated human HeLa cells transfected with NFkappaB-Luc assessed as accumulation at G2/G1 phase after 8 hrs by propidium iodide-based flow cytometry
# HeLa [33] = experiment: Cell cycle arrest in TNF-alpha-stimulated human HeLa cells transfected with NFkappaB-Luc assessed as accumulation at S phase at 0.5 uM after 8 hrs by propidium iodide-based flow cytometry; format: functional; method in brief: as §1
# HeLa [34] = experiment: Cell cycle arrest in TNF-alpha-stimulated human HeLa cells transfected with NFkappaB-Luc assessed as accumulation at diploid G2 phase at 20 uM after 8 hrs by propidium iodide-based flow cytometry; format: functional; method in brief: as §1
structure (smiles),measurement,setting,value
CCOC(=O)[C@]1(c2ccccc2)N=C(c2ccccc2)N(Cc2ccccc2)[C@@H]1c1ccccc1 (racemic),Activity,HeLa [1],63.22%
same,Activity,[2],1.48 mL⁻¹
same,Activity,HeLa [3],0%
same,Activity,HeLa [4],2%
same,Activity,HeLa [5],0%
same,Activity,HeLa [6],100%
same,Activity,HeLa [7],12.9%
same,Activity,HeLa [8],14.57%
same,Activity,HeLa [9],100%
same,Activity,HeLa [10],13.4%
same,Activity,[11],1.46 mL⁻¹
same,Activity,HeLa [12],21.47%
same,Activity,HeLa [13],13.88%
same,Activity,HeLa [14],19.29%
same,Activity,HeLa [15],4.88%
same,Activity,HeLa [16],64.5%
same,Ratio,HeLa [17],1.9
same,Activity,HeLa [18],0%
same,Activity,HeLa [19],100%
same,Activity,HeLa [20],100%
same,Cell count,[21],0.2617
same,Ratio,HeLa [22],1.91
same,Activity,HeLa [23],0%
same,Activity,HeLa [24],65.19%
same,Activity,HeLa [25],2.7%
same,Activity,HeLa [26],65.96%
same,Activity,HeLa [27],0%
same,Activity,HeLa [28],0%
same,Activity,HeLa [29],68.19%
same,Activity,HeLa [30],9.42%
same,Activity,HeLa [31],2.47%
same,Ratio,HeLa [32],1.91
same,Activity,HeLa [33],22.52%
same,Activity,HeLa [34],14.75%
